# “And” between values parts separate entries of the source, which are not always exact repeats. Equal values may be shown once. Read-outs that look alike come from different tables or passages of the source.
# Experiments:
# [1] = cited from earlier work
# [2] = Pharmacokinetics of ginsenosides in human plasma after single or repeated; assay type: in vivo; conditions: for Accumulation factor: AUC of repeated administration divided by AUC of single administration; for Detection in human plasma samples: after oral ingestion of red ginseng extract, LC-MS/MS; for AUC / Cmax / MRT / Tmax / half-life: male, human, plasma, po, 3 pouches of red ginseng extract; for half-life: t1/2, single dose of red ginseng extract, human plasma
# [3] = Permeability of ginsenoside in Caco-2 cells; assay type: in vitro ADME; conditions: human; for Papp A→B at 1 h, 10 μM / Papp B→A at 1 h, 10 μM: Caco-2; for efflux ratio at 1 h, 10 μM: Caco-2, ER (efflux ratio), Caco-2, B to A / A to B
# Method in brief: (§1)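 Caco-2 cells (passage 41–43) grown in DMEM with 20% FBS, 1% nonessential amino acids, 4 mM L-glutamine and penicillin-streptomycin, then cultured 21 days on Transwell inserts. Test compound at 10 μM in HBSS was dosed for apical-to-basal and basal-to-apical transport over 1 h. Samples were quenched in methanol with berberine IS and analysed by LC-MS/MS. Papp = transport rate / (donor concentration × insert area).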
# [4] = cited from earlier work; remark: listed apart in the source
# [5] = system: Caco-2 cells; assay: Permeability of ginsenoside in Caco-2 cells; assay type: in vitro ADME; conditions: for ER (efflux ratio): Caco-2, B to A / A to B; for Papp A to B: apical to basal; for Papp A to B / Papp B to A: 10 μM, 1 h; for Papp B to A: basal to apical
# Method in brief: as §1
SMILES,Stability over the enzymatic and alkaline hydrolysis [1],Accumulation factor [2],Detection in human plasma samples [2],AUC [2] [ng·h/mL],Cmax [2] [ng/mL],MRT [2] [h],Tmax [2] [h],half-life [2] [h],"Papp A→B at 1 h, 10 μM [3] [×10⁻⁶ cm/s]","Papp B→A at 1 h, 10 μM [3] [×10⁻⁶ cm/s]","efflux ratio at 1 h, 10 μM [3]",Bioavailability ([4]; ref Odani et al. [10]) [%],Bioavailability ([4]; ref Xu et al. [11]) [%],ER (efflux ratio) [5],Papp A to B [5],Papp B to A [5]
CC(C)=CCC[C@](C)(O[C@@H]1O[C@H](CO)[C@@H](O)[C@H](O)[C@H]1O)[C@H]1CC[C@]2(C)[C@@H]1[C@H](O)C[C@@H]1[C@@]3(C)CC[C@H](O[C@@H]4O[C@H](CO)[C@@H](O)[C@H](O)[C@H]4O[C@@H]4O[C@H](CO)[C@@H](O)[C@H](O)[C@H]4O)C(C)(C)[C@@H]3CC[C@]12C [Rd],stable,4.5–6.7 and 4.49,detected,22.6 ± 18.3,0.7 ± 0.46,24.7 ± 2.23,4.87 ± 1.92,24 ± 15.3,0.22 ± 0.02,0.31 ± 0.04,< 2,–,–,–,–,–
CC(C)=CCC[C@](C)(O[C@@H]1O[C@H](CO)[C@@H](O)[C@H](O)[C@H]1O)[C@H]1CC[C@]2(C)[C@@H]1[C@H](O)C[C@@H]1[C@@]3(C)CC[C@H](O)C(C)(C)[C@@H]3[C@@H](O[C@@H]3O[C@H](CO)[C@@H](O)[C@H](O)[C@H]3O)C[C@]12C [Rg1],–,–,could not be found,–,–,–,–,–,–,–,–,2,18.4,–,–,–
CC(C)=CCC[C@](C)(O[C@@H]1O[C@H](CO[C@@H]2OC[C@H](O)[C@H](O)[C@H]2O)[C@@H](O)[C@H](O)[C@H]1O)[C@H]1CC[C@]2(C)[C@@H]1[C@H](O)C[C@@H]1[C@@]3(C)CC[C@H](O[C@@H]4O[C@H](CO)[C@@H](O)[C@H](O)[C@H]4O[C@@H]4O[C@H](CO)[C@@H](O)[C@H](O)[C@H]4O)C(C)(C)[C@@H]3CC[C@]12C [Rb2],stable,4.5–6.7 and 6.73,detected,47.1 ± 16.4,1.26 ± 0.39,26.8 ± 1.74,3.87 ± 2.47,38.2 ± 20.3,0.28 ± 0.02,0.24 ± 0.05,–,–,–,–,–,–
CC(C)=CCC[C@](C)(O)[C@H]1CC[C@]2(C)[C@@H]1[C@H](O)C[C@@H]1[C@@]3(C)CC[C@H](O[C@@H]4O[C@H](CO)[C@@H](O)[C@H](O)[C@H]4O[C@@H]4O[C@H](CO)[C@@H](O)[C@H](O)[C@H]4O)C(C)(C)[C@@H]3CC[C@]12C [Rg3],–,–,absence,–,–,–,–,–,–,–,–,–,–,2.97,0.05 ± 0.01 ☓10^−6 cm/s,0.14 ± 0.06 ☓10^−6 cm/s
CC(C)=CCC[C@](C)(O)[C@H]1CC[C@]2(C)[C@@H]1[C@H](O)C[C@@H]1[C@@]3(C)CC[C@H](O)C(C)(C)[C@@H]3[C@@H](O[C@@H]3O[C@H](CO)[C@@H](O)[C@H](O)[C@H]3O)C[C@]12C [Rh1],–,–,could not be found,–,–,–,–,–,–,–,–,–,–,6.27,0.22 ± 0.04 ☓10^−6 cm/s,1.35 ± 0.14 ☓10^−6 cm/s
CC(C)=CCC[C@](C)(O[C@@H]1O[C@H](CO[C@@H]2O[C@@H](CO)[C@H](O)[C@H]2O)[C@@H](O)[C@H](O)[C@H]1O)[C@H]1CC[C@]2(C)[C@@H]1[C@H](O)C[C@@H]1[C@@]3(C)CC[C@H](O[C@@H]4O[C@H](CO)[C@@H](O)[C@H](O)[C@H]4O[C@@H]4O[C@H](CO)[C@@H](O)[C@H](O)[C@H]4O)C(C)(C)[C@@H]3CC[C@]12C [Rc],stable,4.5–6.7 and 5.44,detected,59.4 ± 22.9,1.5 ± 0.63,27.4 ± 2.34,3.68 ± 1.7,35.6 ± 14.8,0.28 ± 0.09,0.33 ± 0.06,< 2,–,–,–,–,–
CC(C)=CCC[C@](C)(O[C@@H]1O[C@H](CO[C@@H]2O[C@H](CO)[C@@H](O)[C@H](O)[C@H]2O)[C@@H](O)[C@H](O)[C@H]1O)[C@H]1CC[C@]2(C)[C@@H]1[C@H](O)C[C@@H]1[C@@]3(C)CC[C@H](O[C@@H]4O[C@H](CO)[C@@H](O)[C@H](O)[C@H]4O[C@@H]4O[C@H](CO)[C@@H](O)[C@H](O)[C@H]4O)C(C)(C)[C@@H]3CC[C@]12C [Rb1],stable,4.5–6.7 and 4.55,detected,82.7 ± 26.3,2.19 ± 0.73,26.8 ± 1.59,3.53 ± 1.25,35 ± 8.46,0.27 ± 0.03,0.3 ± 0.08,< 2,0.1,4.3,–,–,–

# Reference: PMC7031742 (Journal of Ginseng Research, 2018)
